Where two headings read alike, the source gives them in different places.
Tests used:
Format in all cases: cell-based
HeLa [1] = assay: MTT cytotoxicity assay, HeLa; conditions: read-out: IC50, HeLa
Outline: (§1)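 Cells were grown at 37 °C in 5% CO2: HeLa and NRK-52E in DMEM, NCI-H520 in RPMI, each with 10% heat-inactivated FBS plus penicillin/streptomycin/amphotericin B. They were seeded at 10^4 cells/well in triplicate and left 24 h. Test compound (5–300 μM) was added for 24 h, then removed with a PBS wash. MTT was added for 3 h, formazan dissolved in DMSO, and A570 read. IC50 came from nonlinear regression of survival curves, shown as mean ± SE of triplicate independent analyses.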

NCI-H520 [2] = assay: MTT cytotoxicity assay, NCI-H520; conditions: read-out: IC50, NCI-H520
Outline: as §1

HeLa [3] = assay: Apoptosis, Muse Annexin V & Dead cell kit, HeLa; conditions: IC50 dose (12.59 μM 4a, 11.26 μM 7b), 24 h; untreated 8.05%
NCI-H520 [4] = assay: Apoptosis, Muse Annexin V & Dead cell kit, NCI-H520; conditions: IC50 dose; untreated 7.15%
NRK-52E = assay: MTT cytotoxicity assay, NRK-52E; conditions: read-out: IC50, NRK-52E, 24 h treatment, normal rat kidney epithelial cell line
Outline: as §1

[5] = MTT, 24 h treatment, mean of three independent experiments

SMILES	IC50 (HeLa [1]; Homo sapiens, HeLa, 24 h) [µM]	IC50 (NCI-H520 [2]; Homo sapiens, NCI-H520, 24 h) [µM]	other results
CCn1c2ccccc2c2cc(/C=C/C(=O)c3cc4cccc(OC)c4oc3=O)ccc21 [Compound 3b, (E)-3-(3-(9-Ethyl-9H-carbazol-3-yl)acryloyl)-8-methoxy-2H-chromen-2-one]	119 ± 6.88	103 ± 4.78	–
CCn1c2ccccc2c2cc(C3CC(c4cc5c(ccc6ccccc65)oc4=O)=NN3c3cccc(Cl)c3)ccc21 (stereo not drawn) [Compound 7c, 2-(1-(3-Chlorophenyl)-5-(9-ethyl-9H-carbazol-3-yl)-4,5-dihydro-1H-pyrazol-3-yl)-3H-benzo[f]chromen-3-one]	29 ± 0.84	20.8 ± 0.27	–
CCn1c2ccccc2c2cc(C3CC(c4cc5cccc(OC)c5oc4=O)=NN3c3cccc(Cl)c3)ccc21 (stereo not drawn) [Compound 7b, 3-(1-(3-Chlorophenyl)-5-(9-ethyl-9H-carbazol-3-yl)-4,5-dihydro-1H-pyrazol-3-yl)-8-methoxy-2H-chromen-2-one]	11.4 ± 0.24	9.13 ± 0.08	apoptotic cells, HeLa (HeLa [3]): 24%; apoptotic cell death, NCI-H520 (NCI-H520 [4]): 16.10%
CCn1c2ccccc2c2cc(C3CC(c4cc5ccccc5oc4=O)=NN3c3ccc(C)cc3)ccc21 (stereo not drawn) [Compound 6a, 3-(5-(9-Ethyl-9H-carbazol-3-yl)-1-(p-tolyl)-4,5-dihydro-1H-pyrazol-3-yl)-2H-chromen-2-one]	67 ± 1.87	38.3 ± 0.78	–
CCn1c2ccccc2c2cc(/C=C/C(=O)c3cc4c(ccc5ccccc54)oc3=O)ccc21 [Compound 3c, (E)-2-(3-(9-Ethyl-9H-carbazol-3-yl)acryloyl)-3H-benzo[f]chromen-3-one]	142 ± 7.77	133 ± 4.75	–
CCn1c2ccccc2c2cc(C3CC(c4cc5c(ccc6ccccc65)oc4=O)=NN3C(C)=O)ccc21 (stereo not drawn) [Compound 8c, 2-(1-Acetyl-5-(9-ethyl-9H-carbazol-3-yl)-4,5-dihydro-1H-pyrazol-3-yl)-3H-benzo[f]chromen-3-one]	55.9 ± 1.3	77.61 ± 0.34	–
CCn1c2ccccc2c2cc(C3CC(c4cc5cccc(OC)c5oc4=O)=NN3c3ccccc3)ccc21 (stereo not drawn) [Compound 5b, 3-(5-(9-Ethyl-9H-carbazol-3-yl)-1-phenyl-4,5-dihydro-1H-pyrazol-3-yl)-8-methoxy-2H-chromen-2-one]	39 ± 0.46	62.7 ± 1.63	–
CCn1c2ccccc2c2cc(C3CC(c4cc5ccccc5oc4=O)=NN3C(C)=O)ccc21 (stereo not drawn) [Compound 8a, 3-(1-Acetyl-5-(9-ethyl-9H-carbazol-3-yl)-4,5-dihydro-1H-pyrazol-3-yl)-2H-chromen-2-one]	43.2 ± 0.52	62.5 ± 1.95	–
CCn1c2ccccc2c2cc(C3CC(c4cc5ccccc5oc4=O)=NN3c3cccc(Cl)c3)ccc21 (stereo not drawn) [Compound 7a, 3-(1-(3-Chlorophenyl)-5-(9-ethyl-9H-carbazol-3-yl)-4,5-dihydro-1H-pyrazol-3-yl)-2H-chromen-2-one]	33.4 ± 0.64	14.3 ± 0.21	–
CCn1c2ccccc2c2cc(C3CC(c4cc5c(ccc6ccccc65)oc4=O)=NN3c3ccc(C)cc3)ccc21 (stereo not drawn) [Compound 6c, 2-(5-(9-Ethyl-9H-carbazol-3-yl)-1-(p-tolyl)-4,5-dihydro-1H-pyrazol-3-yl)-3H-benzo[f] chromen-3-one]	57.5 ± 1.32	61.7 ± 1.48	–
N.N.[Cl][Pt][Cl] [Cis-platin, reference compound]	–	–	IC50 (HeLa [1]; [5]): 7.75 ± 0.42 µM; IC50 (NRK-52E): 12.9 ± 0.4 µM; IC50 (NCI-H520 [2]; [5]): 10.4 ± 1.35 µM
CCn1c2ccccc2c2cc(C3CC(c4cc5cccc(OC)c5oc4=O)=NN3c3ccc(C)cc3)ccc21 (stereo not drawn) [Compound 6b, 3-(5-(9-Ethyl-9H-carbazol-3-yl)-1-(p-tolyl)-4,5-dihydro-1H-pyrazol-3-yl)-8-methoxy-2H-chromen-2-one]	30.8 ± 0.5	30 ± 0.33	–
CCn1c2ccccc2c2cc(C3CC(c4cc5ccccc5oc4=O)=NN3c3ccccc3)ccc21 (stereo not drawn) [Compound 5a, 3-(5-(9-Ethyl-9H-carbazol-3-yl)-1-phenyl-4,5-dihydro-1H-pyrazol-3-yl)-2H-chromen-2-one]	92.5 ± 4.25	81.2 ± 1.46	–
CCn1c2ccccc2c2cc(C3CC(c4cc5ccccc5oc4=O)=NN3C(N)=O)ccc21 (stereo not drawn) [Compound 4a, 5-(9-Ethyl-9H-carbazol-3-yl)-3-(2-oxo-2H-chromen-3-yl)-4,5-dihydro-1H-pyrazole-1-carboxamide]	12.59 ± 0.1	11.3 ± 0.45	apoptotic cells, HeLa (HeLa [3]): 25.5%; apoptotic cell death, NCI-H520 (NCI-H520 [4]): 18%
O=c1[nH]cc(F)c(=O)[nH]1 [5-Fluorouracil, reference compound]	55.7 ± 2.1	8.36 ± 0.45	–
CCn1c2ccccc2c2cc(C3CC(c4cc5c(ccc6ccccc65)oc4=O)=NN3c3ccccc3)ccc21 (stereo not drawn) [Compound 5c, 2-(5-(9-Ethyl-9H-carbazol-3-yl)-1-phenyl-4,5-dihydro-1H-pyrazol-3-yl)-3H-benzo[f] chromen-3-one]	55 ± 0.96	83.6 ± 1.2	–
CCn1c2ccccc2c2cc(C3CC(c4cc5c(ccc6ccccc65)oc4=O)=NN3C(N)=O)ccc21 (stereo not drawn) [Compound 4c, 5-(9-Ethyl-9H-carbazol-3-yl)-3-(3-oxo-3H-benzo[f]chromen-2-yl)-4,5-dihydro-1H-pyrazole-1-carboxamide]	43.5 ± 1.02	55.6 ± 1.93	–
CCn1c2ccccc2c2cc(/C=C/C(=O)c3cc4ccccc4oc3=O)ccc21 [Compound 3a, (E)-3-(3-(9-Ethyl-9H-carbazol-3-yl)acryloyl)-2H-chromen-2-one]	132 ± 5.16	120 ± 3.78	–
CCn1c2ccccc2c2cc(C3CC(c4cc5cccc(OC)c5oc4=O)=NN3C(C)=O)ccc21 (stereo not drawn) [Compound 8b, 3-(1-Acetyl-5-(9-ethyl-9H-carbazol-3-yl)-4,5-dihydro-1H-pyrazol-3-yl)-8-methoxy-2H-chromen-2-one]	76.8 ± 1.45	54.7 ± 0.65	–
CCn1c2ccccc2c2cc(C3CC(c4cc5cccc(OC)c5oc4=O)=NN3C(N)=O)ccc21 (stereo not drawn) [Compound 4b, 5-(9-Ethyl-9H-carbazol-3-yl)-3-(8-methoxy-2-oxo-2H-chromen-3-yl)-4,5-dihydro-1H-pyrazole-1-carboxamide]	29.8 ± 1.85	22.5 ± 2.15	–

Reference: article PMC9037808 (RSC Advances, 2021)
